Only some compounds are listed: those with a hit (about 3.4% of all), similar ones and a draw of the others.
Runt-CBFb FRET: Runt domain-CBFb interaction inhibition. Q01196+Q13951. Cerulean-Runt/Venus-CBFb FRET ratio 530/480, 1 h. inhibition, % at 20 µM. 220,000 compounds, 0.46% hits;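 active = inhibition over about 50% at 20 µM in the single-dose screen, limit read from the data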;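 note: 0% = DMSO wells and 100% = excess unlabeled CBFb competitor control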
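Schedule: protein complex preformed 1 h, compound exposure 1 h, room temperature, dark; test system: Cerulean-labeled Runt domain protein; amount: 100 nM per protein; buffer or medium: Tris 50 mM pH 7.5, KCl, K2SO4, 0.01% BSA; read-out: loss of energy transfer signal; detection: FRET fluorescence; controls: 5 µM unlabeled CBFb as full-inhibition high control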
Wee1 degr inh: human Wee1 degradation inhibition, primary screen | HeLa Luc-Wee1K328M stability, luciferase luminescence; 100% = proteasome inhibitor MG132 effect | P30291 | reporter increase, % at 5 µM | 220,000 compounds, 1.2% hits;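 active = activation above the mean of all tested compounds plus 3 SD, set per screening run, cut at about 8.8% in these data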;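 note: cells exposed to compound for 20 h before luminescence read; 0% = DMSO alone and 100% = MG132 at 30 µM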
PHOSPHO1 block: PHOSPHO1 (human) inhibition. AID 1565. inhibition, % at 13.3 µM. recombinant PHOSPHO1, absorbance phosphatase assay. 290,000 compounds, 1.1% hits. Q8TCT1; in the data active = inhibition above about 60%
Target sequence (Q8TCT1 whole entry, looked up): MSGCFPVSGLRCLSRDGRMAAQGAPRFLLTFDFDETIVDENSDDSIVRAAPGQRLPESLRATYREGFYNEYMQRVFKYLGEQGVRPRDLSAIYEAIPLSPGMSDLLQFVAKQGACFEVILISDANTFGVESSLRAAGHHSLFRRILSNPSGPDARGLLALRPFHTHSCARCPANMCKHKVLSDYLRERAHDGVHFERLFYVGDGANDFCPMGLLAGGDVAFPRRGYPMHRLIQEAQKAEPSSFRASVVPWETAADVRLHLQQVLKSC
HMGR II inh: E. faecalis class II HMG-CoA reductase inhibition; purified E. faecalis HMGR, NADPH absorbance 340 nm kinetic; inhibition, % at 10 µM; 190,000 compounds, 0.41% hits;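 active = inhibition above a set limit, the median over all tested compounds plus 3 SD, cut at about 9.5% in these data; inconclusive = no clear call, values can overlap the other calls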;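 note: enzyme runs in reverse so mevalonate oxidation gives rising NADPH absorbance; 0% = complete reaction with DMSO and 100% = background rate lacking mevalonate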
RanGTP-Imp inh: inhibitors of RanGTP-importin-beta interaction, primary screen, biochemical, FRET, CFP-Ran, YFP-importin-beta, homogeneous | cell-free CFP-Ran/YFP-importin-beta FRET ratio | inhibition, % (test concentration not listed) | 300,000 compounds, 1.1% hits;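 active = more than half of the replicate wells show a fall in the fluorescence ratio signal beyond about 16%, limit read from the data, passing the limit was not always enough; inconclusive = exactly half of the replicate wells pass the set limit; inactive = fewer than half of replicates pass the limit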;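 note: 0% = DMSO wells and 100% = Ran loaded with GDP instead of GTP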
Runt-SMMHC FRET: inhibitors of human RUNX1 Runt domain binding to CBFb-SMMHC; Q01196+Q13951; inhibition, % at 20 µM; 220,000 compounds, 0.74% hits; AID 1434; Cerulean-Runt/Venus-CBFb-SMMHC FRET ratio 530/480, 1 h;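 active = mean inhibition across duplicate retests at 20 µM reaching about 50%, limit read from the data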;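 note: 0% = DMSO wells and 100% = wells with excess untagged CBFb-SMMHC; inhibitors lower the FRET ratio by blocking Runt binding to CBFb-SMMHC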
* hit, by the source's call; ? = inconclusive; · = no result shown.

SMILES | Runt-CBFb FRET | Wee1 degr inh | PHOSPHO1 block | HMGR II inh | RanGTP-Imp inh | Runt-SMMHC FRET
CC(/C=C\c1ccccc1)=C/C(=O)O | 3.1 | 0.9 | 27.4 | · | 1.6 | 1.0
CCOC(=O)N1CCN(CCCc2ccccc2)CC1 | · | · | 24.7 | · | 0.1 | ·
Cc1cc2cc3c(C)cc(=O)oc3c(C)c2o1 | · | · | 37.5 | · | 0.4 | ·
Cc1cccc(NC(=O)CSc2cc(C)c(C#N)c3nc4ccccc4n23)c1 | 29.7 | -0.6 | 38.3 | · | 0.3 | 80.2*
COC(=O)c1ccc(OCC(=O)NC2CCCCCC2)cc1 | · | · | 62.6* | · | 4.3 | ·
CCCC/C(C)=N/NC(=O)Nc1ccccc1 | 19.3 | 3.6 | 36.3 | 2.4 | 3.1 | -4.5
COc1ccc(OC)c(NC(=O)C2CCN(C(=O)c3cccs3)CC2)c1 | 65.5* | -1.7 | -16.3 | 4.9 | 0.1 | 2.4
COc1ccc(-c2csc(NC(=O)c3cc(=O)c4ccccc4o3)n2)cc1OC | 1.6 | 5.4 | -10.2 | -3.7 | 6.0 | -1.4
CCOc1cccc(C2C(C(=O)c3ccc(C)o3)=C(O)C(=O)N2Cc2ccncc2)c1 (stereo unspecified) | 0.0 | -0.6 | -36.3 | 0.0 | 5.8 | 2.2
CN1CCOc2cc(S(=O)(=O)NCc3ccc(S(N)(=O)=O)cc3)ccc21 | · | · | 14.5 | · | -1.5 | ·
COc1ccc2oc3ccccc3c(=O)c2c1 | 0.2 | 1.6 | 46.5 | · | -0.6 | -3.0
N#CCCN1CCN(C(=S)c2ccc(-c3cc(Cl)ccc3Cl)o2)CC1 | 6.1 | 1.4 | 73.5* | -0.3 | -5.2 | -1.3
CCOC(=O)c1ccc(NS(=O)(=O)c2cnc[nH]2)cc1 | 1.6 | 11.3* | -5.7 | -1.9 | -1.7 | 1.1
CCOC(=O)C(C(=O)Nc1cccc(C)n1)C1CCCCC1 (stereo unspecified) | -0.3 | 0.2 | -5.4 | -11.6 | -1.9 | 2.9
COc1ccc(Cc2nc(-c3cccs3)no2)cc1 | -2.3 | 8.9* | 27.4 | -7.6 | -0.8 | 1.3
O=C(Nc1ccc(Cl)cc1)N1CCc2ccccc2C1 | 0.5 | 9.7* | 24.1 | -0.8 | -3.2 | -1.7
CC1C/C(=N\NC(=S)NCc2ccccc2)CC(C)(C)C1 (stereo unspecified) | 2.8 | 3.1 | 75.5* | -1.4 | 0.9 | 0.5
COc1ccc(CN2CCN(Cc3c[nH]c4ccccc34)CC2CCO)cc1C (stereo unspecified) | · | · | 25.3 | · | -0.8 | ·
O=C(Nc1ccc(Nc2ccccc2)cc1)c1ccccc1F | · | · | 13.8 | · | 2.6 | ·
COc1cc2ccccc2cc1C(=O)Nc1sc2c(c1C(N)=O)CCN(C(C)C)C2 | · | · | 47.7 | · | 46.7* | ·
C=CCc1ccc(O)c(-c2cc(CC=C)ccc2O)c1 | 3.0 | 10.4* | -12.2 | -3.1 | 2.6 | 1.6
Cc1ccc(S(=O)(=O)c2nc(-c3cccs3)oc2SCC(N)=O)cc1 | -1.4 | -0.1 | 60.3* | 1.2 | -2.8 | -3.4
C/C(=N\Nc1nc(-c2cc(C)ccc2C)cs1)c1cc2c(ccc3ccccc32)oc1=O | 64.4* | -0.8 | -29.3 | -0.7 | 63.7* | ·
O=C(Nc1nc2c(s1)CN(Cc1ccccc1)CC2)c1cccc(S(=O)(=O)N2CCc3ccccc32)c1 | -5.7 | 11.7* | 6.1 | 4.3 | 140.1* | -2.7
CCOC(=O)c1c2ccc(OCC(=O)NN)cc2n2ccccc12 | 20.8 | 5.7 | 31.7 | 2.7 | 66.0* | 86.1*
SMILES | Runt-CBFb FRET | Wee1 degr inh | PHOSPHO1 block | HMGR II inh | RanGTP-Imp inh | Runt-SMMHC FRET
COc1ccc(CN2C(=NC(=O)C3CCCCC3)SC3CS(=O)(=O)CC32)cc1 (stereo unspecified) | · | · | 12.1 | · | 0.2 | ·
Cc1ccc(S(=O)(=O)Cn2nnnc2CN2CCOCC2)cc1 | 0.7 | 10.7* | -10.9 | -4.4 | 5.0 | 0.2
NC(=O)C1CCN(C(=O)NC(=O)c2ccccc2)CC1 | · | · | · | · | 0.0 | ·
CCOC(=O)CN1NC2(CCCCC2)NC1=S | 25.7 | -0.7 | 100.3* | -3.4 | 6.4 | 46.6
Cc1cc(=O)n2[nH]c(SCc3ccc(Cl)cc3)nc2n1 | -0.7 | -2.5 | 23.1 | · | 2.4 | -2.3
O=C(COc1ccc2ccccc2c1)N1CCN(C(=O)c2ccco2)CC1 | -0.2 | 3.7 | -7.1 | 10.2* | 1.3 | -2.5
O=C(COC(=O)c1cccc(-n2cnnn2)c1)c1ccc(Br)cc1 | · | · | · | · | -0.4 | ·
Cc1ccccc1Nc1nc(-c2sc(NC(=O)c3cccc(Cl)c3)nc2C)cs1 | 7.1 | -0.1 | -10.0 | -2.0 | -2.6 | 10.1
Cc1ccc(C(=O)COC(=O)CCc2ccc(S(=O)(=O)N3CCCCC3)cc2)cc1 | -0.6 | -1.8 | 11.6 | 0.0 | -2.6 | -7.2
CC(C)(C)Cc1nnc(NC(=O)CCC2CCCCC2)s1 | · | · | 11.4 | · | -2.9 | ·
NNc1nc2c(-c3ccc(F)cc3)nnn2c2ccccc12 | 13.3 | 2.9 | -4.9 | 2.4 | 21.2* | -5.0
O=C1/C(=C/c2ccc(F)cc2)SC(=S)N1Nc1ncc(C(F)(F)F)cc1Cl | 9.8 | -0.7 | 86.4* | -0.5 | 2.7 | -3.7
CC(C)(C)C(=O)Nc1ccc(-c2nnc3n2CCCCC3)cc1 | · | · | 14.7 | · | -1.4 | ·
O=C(c1cc2cc([N+](=O)[O-])ccc2oc1=O)N1CCN(C2CCCCC2)CC1 | 3.7 | -1.4 | 42.8 | 9.7* | -2.5 | 1.5
CCCN(CCC)CCSc1nc(O)c(C(C)C)c(=O)[nH]1 | 0.1 | -1.1 | -5.3 | -7.8 | ? | -4.0
Cc1cc(C)nc(Nc2ccc(Cl)cc2C)n1 | · | · | · | · | 1.9 | ·
CC(=O)c1sc(NC(C)c2ccccc2)nc1C (stereo unspecified) | · | · | 6.3 | · | 2.5 | ·
Cc1ccccc1Oc1nc2c(C)cccn2c(=O)c1/C=C(\C#N)C(=O)NC1CCS(=O)(=O)C1 (stereo unspecified) | 112.7* | 0.8 | 28.5 | · | 13.0 | 75.6*
CC(Sc1nnc2ccccn12)C(=O)Nc1ccc2c(c1)OCCO2 (stereo unspecified) | -0.9 | -0.1 | 4.7 | -0.2 | 1.1 | -1.4
CCOc1ccc(NC(=O)Cc2ccc(S(=O)(=O)N3CCOCC3)s2)cc1OCC | · | · | 30.1 | · | 2.5 | ·
CC(C)N1CCc2c(sc(NC(=O)CCS(=O)(=O)c3ccccc3)c2C(N)=O)C1 | · | · | 33.5 | · | 152.6* | ·
CCC1=NN(C(=O)Cc2ccccc2)C(O)(c2ccncc2)C1 (stereo unspecified) | -16.9 | 1.4 | 11.7 | -2.6 | 0.3 | 8.6
COC(=O)Nc1ccc(S(=O)(=O)NC2CCCCC2)cc1 | · | · | 17.4 | · | -4.0 | ·
CC1CC1C(=O)Nc1nc(-c2ccccn2)cs1 (stereo unspecified) | 40.6 | -2.3 | 77.5* | -0.9 | -0.5 | 18.1
Cc1ccc(-n2c(N)c(C(=O)N3CCOCC3)sc2=S)cc1 | 40.3 | -1.2 | 76.1* | -1.1 | 3.1 | 5.5
Cc1ccc(S(=O)(=O)Nc2nc3ccccc3nc2Nc2cccc(S(=O)(=O)N3CCCC3)c2)cc1 | 36.3 | -3.7 | -22.4 | 1.3 | 29.7* | 89.6*

Source: PubChem
